Reference: paper PMC3609949 (Journal of the American Chemical Society, 2013)
Where a SMILES comes first, the peptide text is derived from it. The star is where a group is joined. X1 = CC[C@@]1(OC(=O)CCCS*)C(=O)OCc2c1cc1n(c2=O)Cc2cc3ccccc3nc2-1

Assay: TEM imaging of self-assembled nanostructures in water
Format: physicochemical
Conditions: 50 μM in water, stained with 2% uranyl acetate
How it was run: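 Negative-stain TEM using 2% aqueous uranyl acetate to enhance contrast. Most stained samples were imaged at 50 μM. Some other images were taken at 1 mM, and one panel is listed at both 50 μM and 100 μM. Filament widths are given as value ± spread.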

CC[C@H](C)[C@H](NC(=O)[C@H](CCC(N)=O)NC(=O)[C@@H](NC(=O)CNC(=O)[C@H](CSSCCCC(=O)O[C@]1(CC)C(=O)OCc2c1cc1n(c2=O)Cc2cc3ccccc3nc2-1)NC(C)=O)C(C)C)C(=O)N[C@H](C(=O)N[C@@H](Cc1ccc(O)cc1)C(=O)N[C@@H](CCCCN)C(=O)N[C@@H](CCCCN)C(N)=O)C(C)C [mCPT-buSS-Tau] (Ac-C(X1)GVQIVYKK-NH2; N-terminus and C-terminus assumed)
width of self-assembled filaments/nanotubes: 6.7 ± 1 nm
